Jurkat viability = cytotoxicity toward Jurkat T cells, primary screen, cytotoxicity control, cell-based, Jurkat E6.1, 60K MLSMR library; Jurkat E6.1 viability, ATP luminescence, 48 h; inhibition, % at 4 µM; hit rate 1.2% among 56,000;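 active = inhibition above the mean inhibition of all tested compounds plus 3 SD, cut at about 28% in these data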
Lung fibro prol = antiproliferative effect on LL 47 fibroblasts – human, LL 47 cells, CellTiter-Glo luminescence, primary screen; LL 47 human lung fibroblast viability, ATP luminescence; stronger effect = lower value; viability, % at 10 µM; hit rate 1.1% among 85,000;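 active = viability at or below 50% in the single dose screen; inactive = viability above 50%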;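 also: compound exposure lasted 72 h before the ATP readout; 100% = median luminescence of untreated cell-only wells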
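Material: human LL 47 lung fibroblast cells; quantity: 1,150 cells/well; medium: IMEM plus 15% FBS; doses: 0.1% DMSO in all compound wells; timing: overnight attachment after seeding, then 72 h compound exposure at 37 °C; detection: CellTiter-Glo luminescence; measure: % viability of median cell-only signal; controls: cell-only wells, no compound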
H69AR inhibit = proliferation blockers of H69AR lung cancer cells, primary screen, cell-based, human, 86K library. hit rate 6% among 85,000. H69AR lung tumor viability, ATP luminescence, 72 h; stronger effect = lower value. viability, % at 10 µM;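 active = viability at or below 40%; inactive = viability above 40%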;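 also: multidrug resistant small cell line overexpressing MRP-1 efflux transporter; 100% = mean luminescence of untreated control wells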
E coli WT exp = growth inhibitors of wild-type E. coli, primary screen, strain BW25113, expanded library, OD600. OD600 absorbance. growth inhibition, % at 100 µM. hit rate 0.15% among 98,000;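 active = growth inhibition above about 50% at one test dose, limit read from the data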;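 also: growth measured after 20 h incubation at 37 °C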
HUVEC inhibit = inhibitors of HUVEC proliferation, primary screen, cell-based, 384-well. CellTiter-Glo luminescence, 72 h; stronger effect = lower value. viability, % at 10 µM (by protocol). hit rate 1.1% among 86,000;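 active = viability at or below 30%; inactive = viability above 30%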;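 also: 100% = median luminescence of DMSO-only cell control wells on each plate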
Ecoli tolC = growth inhibitors of E. coli tolC mutant, primary screen, strain BW25113 ΔtolC::kan, 384-well; OD615; growth inhibition, % at 10 µM (by protocol); hit rate 2.2% among 65,000;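 active = growth inhibition at or above a cutoff equal to the mean over every tested compound plus 3 SD, cut at about 60% in these data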;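 also: growth measured after 20 h incubation at 37 °C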
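Test system – E. coli BW25113 ΔtolC::kan, tolC deletion mutant strain · Detection – OD at 615 nm · Buffer or medium – LB with kanamycin 50 µg/mL · Times – 20 h compound exposure of bacteria at 37 °C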
The depositor's hits bear a star; · = no result shown. The list is not random: actives were taken first. Their share in the collection is about 6.4%.

SMILES	Jurkat viability	Lung fibro prol	H69AR inhibit	E coli WT exp	HUVEC inhibit	Ecoli tolC
Cc1ccc(NC2=C(Cl)C(=O)OC2OC(=O)c2ccco2)cc1 (configuration not stated)	·	92.1	33.2*	4.0	65.4	·
O=[N+]([O-])c1ccc(Sc2nc3ccccc3o2)c([N+](=O)[O-])c1	·	0.9*	0.2*	23.0	2.6*	·
COc1cc(C(=S)N2CCCCC2)ccc1OCC(=O)N1CCCC1	-4.2	93.5	92.3	5.0	103.1	3.9
N#CCCn1cc(/C=N/O)c(-c2ccc(Cl)cc2)n1	·	93.2	95.2	9.0	101.3	·
Cn1c(Cc2cccs2)nnc1SC/C=C/c1ccccc1	-3.1	100.2	94.6	-1.0	91.8	11.3
CCCCNC(=O)c1ccc2c(c1)ncn2C1CCCC1	·	107.5	32.7*	4.0	91.5	·
CCOc1ccc(-c2nc(N)ncc2-c2ccccc2)c(O)c1	3.4	92.6	28.0*	2.0	114.2	34.3
CC(O)Cc1nsc(NC(=O)c2ccc(Br)o2)n1 (configuration not stated)	·	·	·	2.0	·	-2.4
COc1ccc(NC(=O)c2ccc(NS(=O)(=O)c3c(C)noc3C)cc2)cc1OC	4.0	·	·	0.0	·	-4.7
CCOC(=O)c1ccc(NC(=O)CSc2nnnn2CCCO)cc1	11.6	98.7	105.5	9.0	97.7	0.6
O=C(c1cc(-c2cccs2)nc2ccccc12)N1CCN(S(=O)(=O)c2cccc(F)c2)CC1	·	102.3	20.8*	-13.0	82.7	·
CCOC(=O)c1ccc(Nc2ccc(-c3ccc(OC)c(OC)c3)nn2)cc1	·	97.8	31.8*	-14.0	56.0	10.2
Cc1ccccc1OCCCCc1c(C)n[nH]c1C	5.5	93.9	89.6	9.0	82.8	100.0*
CCOC(=O)c1sc(NC(=O)C2C3C=CC(C3)C2C(=O)O)nc1C (configuration not stated)	·	101.1	100.2	-1.0	99.0	·
O=C(Nc1nc(-c2nc3ccccc3s2)cs1)c1ccc(S(=O)(=O)N2CCOCC2)cc1	50.0*	100.2	45.1	-6.0	79.5	20.5
CCC(=O)N1CCN(c2ccccc2NC(=O)COc2cc(C)ccc2C(C)C)CC1	2.8	90.2	35.6*	-19.0	52.6	25.0
Nc1nonc1-c1nc2ccccc2n1CC(=O)N/N=C\c1ccc(-c2ccc(Cl)cc2)o1	·	·	·	-3.0	·	·
O=C(NCCc1ccccc1)c1cc2sccc2n1Cc1ccccc1	·	92.2	71.3	-15.0	98.0	·
Cc1ccc(-n2sc3ccccc3c2=O)cc1S(=O)(=O)N1CCCCC1	12.5	49.0*	1.5*	-13.0	74.4	32.8
COc1cc2c(C(=O)N3CCN(c4cccc(Cl)c4)CC3)cn(C)c(=O)c2cc1OC	·	·	·	3.0	·	·
Cc1ccc(S(=O)(=O)Oc2ccccc2/C=N/NC(=O)c2c(Cl)cnn2C)cc1	·	98.3	33.3*	·	85.7	·
COc1ccc(-n2nnnc2-c2ccccc2)cc1	·	60.0	19.8*	-4.0	58.4	·
CCCCn1nc(NC(=O)c2cccs2)c2cc3ccccc3nc21	·	105.2	61.5	-12.0	73.4	91.4*
Cc1nc(SCC(=O)NCc2ccco2)[nH]c(=O)c1C	·	98.2	72.6	5.0	84.7	·
Cc1ccc(C(=O)Nc2nc(COc3ccccc3)cs2)s1	14.1	97.2	88.5	-9.0	87.0	79.1*
Cc1cc(C)c2c(=O)n(CC(=O)NCCCN3CCN(c4ccccc4F)CC3)sc2n1	-4.4	27.6*	0.4*	12.0	68.9	-11.5
OC(c1ccc(OCc2ccccc2)cc1)c1nnc(-c2ccccc2)o1 (configuration not stated)	·	·	·	-9.0	·	·
Cc1ccc(O)c(/C=N/NC(=O)C2=NNC(c3ccccc3)(c3ccccc3)C2)c1	·	11.7*	36.8*	·	4.0*	·
CC(C)C1Oc2ccccc2N(CC(=O)N(Cc2ccncc2)Cc2ccco2)C1=O (configuration not stated)	·	94.9	66.0	·	78.8	·
CCC(C(=O)N1CCN(c2cccc(Cl)c2)CC1)c1ccccc1 (configuration not stated)	0.2	90.6	100.2	-6.0	97.9	100.0*

Source: PubChem BioAssay (several laboratories)
